Test results: ChEMBL document CHEMBL4251608, “Emimycin and its nucleoside derivatives: Synthesis and antiviral activity” (Eur J Med Chem, 2018)
Active and inactive are the calls of the source. The calls are words filed in the database; no cut-off is given here.

Columns and labels:
[1] = system: Human alphaherpesvirus 3; assay: Antiviral activity against TK-positive VZV Oka infected in HEL cells assessed as reduction in plaque formation after 5 days; type: functional, organism-based; conditions: Human alphaherpesvirus 3, strain Oka vaccine, 120 h
[2] = system: Human alphaherpesvirus 1; assay: Antiviral activity against acyclovir-resistant HSV1 KOS harboring TK- mutant infected in HEL cells assessed as reduction in virus-induced cytopathic effect after 2 to 3 days; type: functional, organism-based; conditions: Human alphaherpesvirus 1, KOS
Outline: (§1)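 Confluent HEL fibroblasts were infected with 100 CCID50 of HSV. After 2 h adsorption the virus was removed and cells were incubated with varying compound concentrations. Virus-induced cytopathicity was scored 2-3 days post-infection. […] Data are the mean of two independent experiments.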

[3] = system: Human alphaherpesvirus 1; assay: Antiviral activity against HSV1 KOS infected in HEL cells assessed as reduction in virus-induced cytopathic effect after 2 to 3 days; type: functional, organism-based; conditions: Human alphaherpesvirus 1, KOS; outline: as §1
[4] = system: Human alphaherpesvirus 3; assay: Antiviral activity against TK-defecient VZV 07-1 infected in HEL cells assessed as reduction in plaque formation after 5 days; type: functional, organism-based; conditions: Human alphaherpesvirus 3, 07-1, HEL, 120 h
[5] = system: Human betaherpesvirus 5; assay: Antiviral activity against HCMV Davis infected in HEL cells assessed as reduction in virus-induced cytopathic effect after 6 to 7 days; type: functional, organism-based; conditions: Human betaherpesvirus 5, Davis
Outline: (§2)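 Confluent HEL fibroblasts were inoculated with 100 CCID50 of HCMV. After 2 h adsorption the inoculum was removed and cells were incubated with varying compound concentrations. Viral cytopathicity was recorded 6-7 days post-infection. […] Data are the mean of two independent experiments.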

[6] = Cytotoxicity against HEL cells assessed as reduction in cell viability after 3 days by coulter counting method; type: cell-based; conditions: human
Outline: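 HEL fibroblasts seeded at 5 x 10^3 cells/well, left to proliferate 24 h, then given medium with varying compound concentrations. After 3 days at 37 °C, cells counted with a Coulter counter.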

[7] = system: Human alphaherpesvirus 2; assay: Antiviral activity against HSV2 strain G infected in HEL cells assessed as reduction in virus-induced cytopathic effect after 2 to 3 days; type: functional, organism-based; conditions: Human alphaherpesvirus 2, strain G; outline: as §1
[8] = system: Human betaherpesvirus 5; assay: Antiviral activity against HCMV AD169 infected in HEL cells assessed as reduction in virus-induced cytopathic effect after 6 to 7 days; type: functional, organism-based; conditions: Human betaherpesvirus 5, AD169, HEL; outline: as §2
[9] = Ratio of EC50 for TK-defecient VZV 07-1 infected in HEL cells to EC50 for TK-positive VZV Oka infected in HEL cells; type: functional
Outline: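 Confluent HEL fibroblasts were inoculated with 20 PFU of VZV, either TK− strain 07−1 or Oka. After 2 h adsorption the inoculum was removed and compound was added at varying concentrations. […] The ratio is the TK− EC50 over the Oka EC50.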

[10] = Selectivity index, ratio of CC50 for HEL cells to EC50 for TK-positive VZV Oka infected in HEL cells; type: toxicity, cell-based; conditions: human, read-out: Ratio CC50/EC50
Outline: (§3)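 SI = CC50/EC50, with both values from HEL fibroblasts. For the antiviral part, confluent cultures were inoculated with 100 CCID50 (HSV) or 20 PFU (VZV Oka). After 2 h adsorption the inoculum was removed and compounds added. Cytopathicity was scored at 2-3 days (HSV) and plaques at 5 days (VZV). CC50 came from Coulter counting of cell growth after 3 days.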

[11] = system: Human alphaherpesvirus 1; assay: Ratio of EC50 for acyclovir-resistant HSV1 KOS harboring TK- mutant infected in HEL cells to EC50 for HSV1 KOS infected in HEL cells; type: functional
Outline: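 HEL fibroblasts were infected with 100 CCID50 of TK− ACV-resistant HSV-1 KOS or wild-type KOS, with 2 h adsorption, then incubated with varying compound concentrations. Cytopathicity was read at 2-3 days to give EC50 values. The ratio is TK− EC50 divided by wild-type EC50.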

[12] = Selectivity index, ratio of CC50 for HEL cells to EC50 for HSV1 KOS infected in HEL cells; type: toxicity, cell-based; conditions: human, read-out: Ratio CC50/EC50; outline: as §3
[13] = Cytotoxicity against HEL cells assessed as alteration in cell morphology after 3 days by microscopic method; type: cell-based; conditions: human
Outline: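 HEL cells were treated with test compounds. MCC is the minimum concentration causing a microscopically detectable alteration of cell morphology. Data are the mean of two independent experiments.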

[14] = Selectivity index, ratio of CC50 for HEL cells to EC50 for HSV2 strain G infected in HEL cells; type: toxicity, cell-based; conditions: human, read-out: Ratio CC50/EC50; outline: as §3
[15] = Cytotoxicity against MDCK cells assessed as reduction in cell viability by MTS assay; type: cell-based, Canis lupus familiaris; conditions: dog
[16] = system: Escherichia coli; assay: Antibacterial activity against Escherichia coli; type: functional, organism-based
[17] = system: HeLa; assay: Cytotoxicity against human HeLa cells at 100 uM; type: cell-based
[18] = system: Respiratory syncytial virus; assay: Antiviral activity against RSV infected in human HeLa cells at 100 uM; type: functional, organism-based
[19] = system: Influenza A virus; assay: Antiviral activity against Influenza A virus A/Ned/378/05(H1N1) infected in MDCK cells assessed as reduction in virus-induced cytopathic effect by MTS assay; type: functional, organism-based
[20] = Cytotoxicity against MDCK cells assessed as alteration in cell morphology by microscopic method; type: cell-based, Canis lupus familiaris; conditions: dog
Outline: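 MDCK cells exposed to compounds (up to 100 µM) and examined microscopically. MCC taken as the minimum concentration causing a detectable alteration of normal cell morphology.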

[21] = system: Enterococcus faecium; assay: Antibacterial activity against Streptococcus faecium; type: functional, organism-based
[22] = system: Influenza B virus; assay: Antiviral activity against Influenza B virus B/Ned/537/05 infected in MDCK cells assessed as reduction in virus-induced cytopathic effect by MTS assay; type: functional, organism-based; conditions: B/Ned/537/05, MDCK
[23] = system: H3N2 subtype; assay: Antiviral activity against Influenza A virus A/HK/7/87(H3N2) infected in MDCK cells assessed as reduction in virus-induced cytopathic effect by MTS assay; type: functional, organism-based; conditions: A/Hong Kong/7/1987(H3N2)

| SMILES | EC50 [1] [µM] | EC50 [2] [µM] | EC50 [3] [µM] | EC50 [4] [µM] | EC50 [5] [µM] | CC50 at 72 h [6] [µM] | EC50 [7] [µM] | EC50 [8] [µM] | CC50 [15] [µM] | Activity [17] | Activity [18] | EC50 [19] [µM] | MCC [20] [µM] | EC50 [22] [µM] | EC50 [23] [µM] | also measured |
| --- | --- | --- | --- | --- | --- | --- | --- | --- | --- | --- | --- | --- | --- | --- | --- | --- |
| O=c1c[n+]([O-])ccn1[C@H]1C[C@H](O)[C@@H](CO)O1 | > 438 | > 438 | > 438 | > 438 | > 438 | > 438 | > 438 | > 438 |  |  |  |  |  |  |  |  |
| Cc1cn([C@H]2C[C@H](O)[C@@H](CO)O2)c(=O)c[n+]1[O-] | 0.99 | 59.4 | 1.79 | 6.91 | > 412 | > 412 | 17.5 | > 412 |  |  |  |  |  |  |  | Ratio EC50 [9]: 7; selectivity ratio [10]: > 416; Ratio EC50 [11]: 30; selectivity ratio [12]: 230; MCC at 72 h [13]: 169 µM; selectivity ratio [14]: 24 |
| Cc1cn([C@@H]2C[C@H](O)[C@@H](CO)O2)c(=O)c[n+]1[O-] | 328 | > 412 | > 412 | > 412 | > 412 | > 412 | > 412 | > 82 |  |  |  |  |  |  |  |  |
| CCc1cn([C@@H]2C[C@H](O)[C@@H](CO)O2)c(=O)c[n+]1[O-] | 142 | > 390 | 174 | 174 | > 78 | > 390 | 204 | > 78 |  |  |  |  |  |  |  |  |
| O=c1[nH]c(=O)n([C@H]2C[C@H](O)[C@@H](CO)O2)cc1/C=C/Br [BRIVUDINE] | 0.035 | 20.1 | 0.068 | 6.66 |  | > 300 |  |  |  |  |  |  |  |  |  | MCC at 72 h [13]: > 300 µM |
| O=c1c[n+]([O-])ccn1[C@@H]1C[C@H](O)[C@@H](CO)O1 | 438 | > 438 | > 438 | > 438 | > 438 | > 438 | > 438 | > 87 |  |  |  |  |  |  |  |  |
| O=c1c[n+]([O-])cc[nH]1 |  |  |  |  |  |  |  |  | > 100 | Non-Toxic | inactive | > 100 | > 100 | > 100 | > 100 | EC50 [16]: 10 µM; EC50 [21]: 8 µM |
| O=c1c[n+]([O-])ccn1[C@@H]1O[C@H](CO)[C@@H](O)[C@H]1O |  |  |  |  |  |  |  |  | > 100 | Non-Toxic | inactive | > 100 | > 100 | > 100 | > 100 |  |
| O=c1c[n+]([O-])ccn1[C@H]1O[C@H](CO)[C@@H](O)[C@H]1O |  |  |  |  |  |  |  |  | > 100 | Non-Toxic | inactive | > 100 | > 100 | > 100 | > 100 |  |
| Cc1c[nH]c(=O)c[n+]1[O-] |  |  |  |  |  |  |  |  | > 100 | Non-Toxic | inactive | > 100 | > 100 | > 100 | > 100 |  |
| Nc1ccn(C[C@@H](CO)OCP(=O)(O)O)c(=O)n1 [CIDOFOVIR] |  | 1.56 | 2.81 |  | 1.58 | > 358 | 1.97 | 1.04 |  |  |  |  |  |  |  | MCC at 72 h [13]: > 358 µM |
| Nc1nc2c(ncn2COCCO)c(=O)[nH]1 [ACYCLOVIR] |  | 88.8 | 0.38 |  |  | > 444 |  |  |  |  |  |  |  |  |  | MCC at 72 h [13]: > 444 µM |
| Cc1cn([C@@H]2O[C@H](CO)[C@@H](O)[C@H]2O)c(=O)c[n+]1[O-] |  |  |  |  |  |  |  |  | > 100 | Non-Toxic | inactive | > 100 | > 100 | > 100 | > 100 |  |
| CCc1c[nH]c(=O)c[n+]1[O-] |  |  |  |  |  |  |  |  | > 100 | Non-Toxic | inactive | > 100 | > 100 | > 100 | > 100 |  |
| CCc1cn([C@H]2O[C@H](CO)[C@@H](O)[C@H]2O)c(=O)c[n+]1[O-] |  |  |  |  |  |  |  |  | > 100 | Non-Toxic | inactive | > 100 | > 100 | > 100 | > 100 |  |
| Cc1cn([C@H]2O[C@H](CO)[C@@H](O)[C@H]2O)c(=O)c[n+]1[O-] |  |  |  |  |  |  |  |  | > 100 | Non-Toxic | inactive | > 100 | > 100 | > 100 | > 100 |  |
| CCc1cn([C@@H]2O[C@H](CO)[C@@H](O)[C@H]2O)c(=O)c[n+]1[O-] |  |  |  |  |  |  |  |  | > 100 | Non-Toxic | inactive | > 100 | > 100 | > 100 | > 100 |  |
| CCc1cn([C@H]2C[C@H](O)[C@@H](CO)O2)c(=O)c[n+]1[O-] | 7.77 | > 390 | 8.55 | 138 | > 78 | > 390 | 145 | > 78 |  |  |  |  |  |  |  |  |
